RAD52 inh – RAD52 DNA annealing inhibitors, primary screen, biochemical, FRET, single point, set 2. DNA repair protein RAD52 homolog (Homo sapiens), P43351. recombinant RAD52 DNA annealing, FRET fluorescence. inhibition, % at 18.7 µM. 360,000 compounds, 0.46% hits. AID 651710, 2012;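 active means every replicate showing at least 50% inhibition; inconclusive means mean inhibition at least 50% but not in every replicate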
E-sel inducer – E-selectin induction in HUVECs, primary screen, imaging, HUVEC, immunofluorescence imaging, single point; P16581; normalized: neutral wells 0, TNF-alpha wells 100; activation, % at 7.58 µM; 260,000 compounds, 0.37% hits;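 active means mean E-selectin-positive cell signal at least 10% of the positive control, reached in at least 60% of replicates, without over 20% cell loss; inconclusive means no rule given, readout overlaps actives, possibly toxicity-flagged; inactive means the rest, including those meeting only one limit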
Target sequence (P16581 whole entry, looked up): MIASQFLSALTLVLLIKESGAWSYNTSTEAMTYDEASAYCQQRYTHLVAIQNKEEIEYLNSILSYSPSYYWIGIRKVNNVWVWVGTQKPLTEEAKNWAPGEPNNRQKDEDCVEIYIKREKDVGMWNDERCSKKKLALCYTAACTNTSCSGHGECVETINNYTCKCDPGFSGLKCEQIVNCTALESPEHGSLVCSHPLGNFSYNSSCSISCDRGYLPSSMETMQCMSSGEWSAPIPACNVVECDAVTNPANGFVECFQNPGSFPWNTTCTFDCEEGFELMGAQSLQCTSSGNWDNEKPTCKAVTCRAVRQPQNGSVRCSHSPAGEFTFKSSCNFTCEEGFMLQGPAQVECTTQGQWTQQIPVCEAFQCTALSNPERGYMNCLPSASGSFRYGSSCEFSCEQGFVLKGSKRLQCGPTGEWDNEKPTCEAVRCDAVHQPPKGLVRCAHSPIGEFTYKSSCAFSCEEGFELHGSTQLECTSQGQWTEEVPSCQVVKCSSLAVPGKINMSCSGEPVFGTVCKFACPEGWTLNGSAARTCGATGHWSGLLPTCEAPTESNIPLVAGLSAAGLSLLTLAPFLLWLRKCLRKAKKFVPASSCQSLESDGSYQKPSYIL
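assay system = HUVEC, human umbilical vein endothelial cells | input = 3,000 HUVEC seeded per well | medium = EGM-2 growth medium on 0.1% gelatin-coated wells | dosing = one compound dose added by pin transfer | signal = immunofluorescence imaging | read-out basis = % PE-positive cells | control set = TNF-alpha, DMSO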
GSIS activator – GLuc luminescence reporter in INS-1E cells, primary screen for activators of glucose-dependent secretion of insulin. activation, % at 16.6 µM. AID 743287, 2014. 370,000 compounds, 0.61% hits. INS-1E GLuc reporter insulin secretion, 2-3 h;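 active means lowest replicate activation of at least 40%, so every replicate reaches that level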;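 further: 0% = median of neutral control wells and 100% = median of IBMX positive control wells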
MLL AF4-AF9 inh – inhibitors of AF4 peptide binding to AF9, primary screen, biochemical, AlphaScreen, biotin-AF4 peptide, FLAG-AF9, single point. Protein AF-9 (Homo sapiens), P42568. inhibition, % at 10 µM. 350,000 compounds, 0.47% hits;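 active means every replicate reaching a set inhibition limit, whatever the replicate mean, cut at about 25% in these data; inconclusive means mean inhibition reaches that limit but some replicates miss it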;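 further: 0% = plate neutral control median and 100% = total signal loss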
RAD54 inh – inhibitors of human RAD54 branch migration, primary screen, biochemical, fluorescence, single point. RAD54 Holliday junction branch migration, FAM/BHQ fluorescence. inhibition, % at 10.4 µM. 360,000 compounds, 0.14% hits;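 active means mean normalized replicate activity at least 40 and at least half of replicates scoring 40 or more; inconclusive means only one of the two criteria met; inactive means mean below 40 and under half of replicates reaching 40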;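 further: 0% = median of neutral control wells and 100% = median of positive control wells; inhibitors cause a drop in the FAM fluorescence signal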
Ecoli rRNA inh – reduced GFP signal of wild-type E. coli, primary screen, bacterial rRNA inhibitor project, GFP/RFP fluorescence, OD600, single point; GFP signal change (wild-type ribosome), % (test concentration not listed); E. coli WT GFP vs humanized-ribosome RFP mutants, 24 h; active compounds read low; DMSO median 0, no signal -100; AID 720706, 2013; 350,000 compounds, 1.6% hits;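 active means significant combined selectivity score with lowered wild-type GFP, culture density cut under 30%, mutant RFP and density less affected; inactive means any of these conditions unmet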
Rad54 DNA ctr – DNA binding of candidate compounds, dose response, artefact control for RAD54 inhibitor project, biochemical, fluorescence polarization, cherry-pick; shares compounds with RAD54 inh; Acridine orange-DNA displacement, 20 min; AC50, µM (titrated, usually from 35 µM), for inactives: at the highest dose activity change, negative = DNA binding; 460 compounds, 8% hits;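 active means signal drop giving an AC50 within twice the top valid tested concentration of each sample, actives reach about 35 µM in these data; inactive means activity opposite to expected, plus the rest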;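 further: polarization loss reports compound binding to salmon sperm DNA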
Active calls of the source: *; ? = inconclusive; . = no result given. Sampled rows, rich in hits. Any-hit rate of the full collection: about 2.6%.

SMILES	RAD52 inh	E-sel inducer	GSIS activator	MLL AF4-AF9 inh	RAD54 inh	Ecoli rRNA inh	Rad54 DNA ctr
C[C@@H]1CN([C@@H](C)CO)C(=O)c2cc(NS(=O)(=O)c3ccc(F)cc3)ccc2O[C@@H](C)CCCCO[C@@H]1CN(C)C(=O)Cc1ccccc1	.	-0.1	-11.5	.	-22.2	0.3	.
CCC(=O)N(Cc1cc2cc(OC)ccc2[nH]c1=O)c1cc(C)ccc1C	.	.	.	.	?	.	8.5%
COc1ccc(NC(=O)N2CCCCN3[C@@H](CO)[C@@H](c4ccc(C#Cc5ccccn5)cc4)[C@@H]3C2)cc1	61.5*	-0.6	-15.2	13.1	8.3	4.0	.
C[n+]1c(-c2ccccc2)cc2c(=Cc3ccc([N+](=O)[O-])cc3)c3ccccc3n21	2.5	122.3*	4.4	61.4*	.	-17.6	.
COCC(=O)N(C)C[C@H]1Oc2cc(C#CCC(C)C)ccc2S(=O)(=O)N([C@@H](C)CO)C[C@H]1C	5.6	0.3	1.1	2.5	0.0	3.0	.
CSc1nc(SCC(N)=O)c2c3c(sc2n1)CN(C)CC3	.	.	43.8	.	58.6*	.	3.4%
COc1ccc(-c2cc(C(=O)N3CCCCCC3)no2)cc1	-1.5	.	-5.2	-6.3	4.8	-0.4	.
O=C(Nc1ccc(F)cc1)N1CCCCN2[C@H](CO)[C@@H](c3ccc(-c4ccccc4F)cc3)[C@@H]2C1	48.7	.	.	-5.8	4.6	.	.
CCNC(=O)c1cc2c(=O)n3cccc(C)c3nc2n(CCc2ccccc2)c1=N	.	.	.	.	50.3*	.	0.0%
COc1cccc(CNC(=O)C[C@@H]2C=C[C@H](NC(=O)C3CC3)[C@@H](CO)O2)c1	-3.8	0.2	-2.9	-0.3	-1.4	-1.0	.
CC(C)CSc1ncc(-c2cccc(C(F)(F)F)c2)cn1	.	.	.	.	?	.	-12.9%
C[C@H](CO)N1C[C@H](C)[C@@H](CN(C)C(=O)Nc2ccc(F)cc2)Oc2ncc(C#C[C@@H](C)O)cc2C1=O	-7.8	-0.2	9.7	-1.4	4.3	4.0	.
C[C@@H]1CN([C@H](C)CO)C(=O)Cc2cc(NC(=O)C3CCCCC3)ccc2O[C@@H]1CN(C)Cc1ccc(C(=O)O)cc1	19.6	0.8	14.7	-2.0	1.0	3.0	.
C[C@@H]1CN([C@H](C)CO)S(=O)(=O)c2ccc(-c3ccccc3F)cc2O[C@H]1CN(C)C	9.1	-0.1	14.4	-1.4	6.0	0.6	.
CN(C)CCCNc1nc(-c2ccc(Cl)cc2)nc2ccccc12	50.1*	0.8	13.0	5.4	70.8*	1.4	-18.0%
COc1cccc(/C=N/NC(=S)NCCc2ccccc2)c1	-7.7	0.0	-6.8	-1.5	2.4	-10.4	.
CCOc1ccc(C2C(C(=O)c3ccco3)=C(O)C(=O)N2Cc2cccnc2)cc1 (stereo unspecified)	.	2.0	.	.	.	.	.
N#Cc1c(N)nc2c(c1N)CC(=O)N2c1ccccc1-c1ccccc1	.	.	.	.	-0.3	.	.
CCCCN(CC)CCNC(=O)c1cc2c(=O)[nH]c3ccc(C)cc3c2s1	21.6	-0.1	-15.1	5.1	?	-8.8	-20.0%
CCN1CCN(CCCNC(=O)c2cc3cc4ccc(OC)cc4nc3o2)CC1	.	.	.	.	56.2*	.	-22.3%
CN(C)CCNc1ncnc2c1sc1nc(N3CCOCC3)c3c(c12)CC(C)(C)SC3	.	.	.	.	27.2	.	.
CCC(=O)N1C[C@H](C)[C@@H](OC)CN(C)C(=O)c2ccc(NC(=O)c3cc(C)on3)cc2OC[C@@H]1C	.	-0.2	-3.4	.	20.4	2.3	.
COc1ccc(CCn2c(=N)c(C(=O)NCCN3CCOCC3)cc3c(=O)n4cccc(C)c4nc32)cc1OC	37.1	.	-0.2	-0.9	77.3*	6.5	-4.4%
COc1cccc2sc3ccc(NCCC4CCCN4C)cc3c(=O)c12 (stereo unspecified)	12.8	-0.1	.	8.4	61.0*	-6.3	-11.5%
Cc1cccc(-c2cc3nc4c(c(N5CCC6(CC5)OCCO6)n3n2)CCCC4)c1	-5.1	.	15.4	-2.7	1.4	8.9	.
SMILES	RAD52 inh	E-sel inducer	GSIS activator	MLL AF4-AF9 inh	RAD54 inh	Ecoli rRNA inh	Rad54 DNA ctr
Nc1cc2c3c(cccc3c1)C(=O)N(CCN1CCCC1)C2=O	3.4	1.3	-1.0	1.5	89.7*	3.9	27.9µM*
c1ccc2c(c1)oc1c(Nc3ccc(CN4CCOCC4)cc3)ncnc12	.	.	.	.	54.1*	.	-23.4%
Nc1c(C(=O)NCCN2CCOCC2)c2nc3ccccc3nc2n1-c1ccccc1	.	.	.	.	52.2*	.	1.4%
C[C@@H]1CN([C@@H](C)CO)C(=O)c2cccc(NS(=O)(=O)c3ccc(Cl)cc3)c2O[C@H]1CN(C)C	9.4	0.0	12.6	-2.2	-6.9	5.6	.
O=C(C[C@H]1CC[C@H](NC(=O)C2CC2)[C@H](CO)O1)NCCCN1CCOCC1	5.2	-0.2	0.0	-5.2	8.2	0.0	.
COc1ccccc1-c1ccc(SCC(=O)NCCc2ccccc2)nn1	-10.7	-0.3	-7.4	2.1	-0.8	-31.9*	.
C[C@@H]1CN([C@H](C)CO)C(=O)c2cccc(NC(=O)C3CCOCC3)c2O[C@H]1CN(C)C(=O)NC1CCCCC1	-2.3	0.5	16.4	-4.0	6.3	-0.6	.
Cc1noc(C)c1NC(=O)Nc1ccc2c(c1)C(=O)N([C@@H](C)CO)C[C@H](C)[C@@H](CN(C)S(C)(=O)=O)OCCCC[C@H](C)O2	-5.2	0.0	13.2	-2.5	13.3	3.6	.
CC(=O)NCc1cn2c(C)csc2n1	-1.7	-2.3	-0.2	8.0	-6.1	0.1	.
O=C(CSc1nnc(SCC(=O)c2ccco2)s1)c1ccco1	.	.	.	.	0.2	.	.
Clc1ccc2[nH]c3c(NCCCN4CCOCC4)ncnc3c2c1	.	.	.	.	?	.	-1.2%
CCCN(CCC)c1nc(-c2ccccn2)nc2ccccc12	45.4	0.8	-23.9	-19.2	89.6*	-57.3	-15.0%
O=C(OCc1ccc([N+](=O)[O-])cc1)c1ccc(N2CCCC2)c([N+](=O)[O-])c1	-20.9	.	12.0	3.2	.	14.0	.
COc1ccc2c3c(n(C)c2c1)[C@@H](CO)N(C(=O)c1cnccn1)CC31CN(C)C1	6.1	0.2	6.8	5.9	.	0.3	.
COc1ccc(/C=N/Nc2cc(N(C)C)nc(N(C)C)n2)cc1	6.6	.	-13.3	27.8*	.	.	.
C[C@H]1CN([C@@H](C)CO)C(=O)c2cc(NC(=O)CCCN(C)C)ccc2O[C@H]1CN(C)C(=O)Nc1ccc2c(c1)OCO2	-31.7	1.5	-4.3	-0.6	2.7	-4.7	.
COC(=O)C[C@H]1C[C@H]2c3cc(NC(=O)CN(C)C)ccc3O[C@H]2[C@@H](CO)O1	13.4	0.6	8.0	-22.9	6.2	4.7	.

Screening data from PubChem BioAssay.
